Drawing on ChEMBL document CHEMBL1287702, “Synthesis, cytotoxicity, and structure-activity relationship (SAR) studies of andrographolide analogues as anti-cancer agent” (Bioorg Med Chem Lett, 2010), this text covers IC50 and Activity for 13 compounds.

Activity calls are given as the source filed them. No cut-off for these calls is given here.

The test system of experiment [1] is U-937. In words: Antiproliferative activity against human U937 cells assessed as growth inhibition after 48 hrs by MTS-PMS assay. The experiment is classed as functional, cell-based. The method, boiled down: (§1)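 Cells at 2.5-5.0 × 10^4 per 200 µL were exposed to compounds (0-50 µM) for 48 h at 37 °C, 5% CO₂. MTS (2.0 mg/ml) and PMS (0.92 mg/ml), mixed 10:1, were added for 3 h at 37 °C, and A490 was read. Background was subtracted, viability was taken as a % of untreated, and IC50 was found by graphic extrapolation.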
Background: Tetrazolium assays rely on reduction of a dye to a coloured formazan, in cell work by metabolically active cells.

For experiment [2], the system named is K562. Description: Antiproliferative activity against human K562 cells assessed as growth inhibition after 48 hrs by MTS-PMS assay. The experiment is classed as functional, cell-based. In a few lines: as §1
The test system of experiment [3] is THP-1. In words: Antiproliferative activity against human THP1 cells assessed as growth inhibition after 48 hrs by MTS-PMS assay. The experiment is classed as functional, cell-based. In a few lines: as §1
A short description of experiment [4]: Antiproliferative activity against mouse NIH/3T3 cells assessed as growth inhibition after 48 hrs by MTS-PMS assay. The class given is cell-based, NIH3T3. In a few lines: as §1
Experiment [5] can be described thus: Antiproliferative activity against human L-132 cells assessed as growth inhibition after 48 hrs by MTS-PMS assay. The class given is cell-based, L132. The method, boiled down: as §1
In experiment [6] the test system is U-937. In words: Induction of apoptosis in human U937 cell assessed as formation of apoptotic bodies with membrane blebbing at IC50 concentration after 24 hrs using Hoechst 33258 staining by confocal microscopic analysis. The experiment is classed as functional, cell-based.
Experiment [7] deals with U-937. In words: Induction of apoptosis in human U937 cell assessed as pre-necrotic cells at IC50 concentration after 24 hrs using Annexin V-FITC staining by flow cytometry relative to untreated control. The experiment is classed as functional.
Experiment [8] deals with U-937. In words: Induction of apoptosis in human U937 cell assessed as early apoptotic cells at IC50 concentration after 24 hrs using Annexin V-FITC staining by flow cytometry relative to untreated control. The experiment is classed as functional.
The subject of experiment [9] is U-937. Description: Induction of apoptosis in human U937 cell assessed as late apoptotic cells at IC50 concentration after 24 hrs using Annexin V-FITC staining by flow cytometry relative to untreated control. The experiment is classed as functional. A general note: A flow cytometer gives signals particle by particle.
Where [10] appears, read: Homo sapiens, U-937, 48 h, read-out: IC50.
Setting [11] is: Homo sapiens, K562, 48 h, read-out: IC50.
[12] abbreviates: Homo sapiens, THP-1, 48 h, read-out: IC50.
The mark [13] stands for this setting: Mus musculus, NIH3T3, 48 h, read-out: IC50.
The mark [14] stands for this setting: Homo sapiens, L132, 48 h, read-out: IC50.

A word on the IC50: it is the concentration that inhibits the measured activity by half. `C=C1CC[C@@H]2[C@]3(C)COC(C)(C)O[C@@H]3CC[C@@]2(C)[C@@H]1C/C=C1/C(=O)OC[C@H]1OC(=O)c1ccccc1C(=O)O`: the IC50 in experiment [1] (setting [10]) worked out at 14.6 µM; in experiment [2] (setting [11]), 26.9 µM; in [3] (setting [12]) it was 12.2 µM; in experiment [4] (setting [13]) it was 16 µM; in [5] (setting [14]), 18.8 µM.

On to `C=C1CC[C@@H]2[C@](C)(CO)[C@H](O)CC[C@@]2(C)[C@@H]1C/C=C1/C(=O)OC[C@H]1OC(=O)CCCC(=O)O`, for which the IC50 was 9.76 µM in experiment [1] (setting [10]); 19.6 µM in experiment [2] (setting [11]); 7.53 µM in [3] (setting [12]); 22.1 µM in experiment [4] (setting [13]); 19.5 µM in [5] (setting [14]).

As for `C=C1CC[C@@H]2[C@](C)(CO)[C@H](O)CC[C@@]2(C)[C@@H]1C/C=C1/C(=O)OC[C@H]1OC(=O)/C=C\C(=O)O`, the IC50 in experiment [1] (setting [10]) was determined as 9.72 µM; in [2] (setting [11]), 42 µM; in [3] (setting [12]), 7.77 µM; in [4] (setting [13]) it was 11.3 µM; in [5] (setting [14]) it was 12.8 µM.

Consider `C=C1CC[C@@H]2[C@](C)(CO)[C@H](O)CC[C@@]2(C)[C@@H]1C/C=C1/C(=O)OC[C@H]1OC(=O)CCC(=O)O`, for which the result in experiment [6] was Active. In addition, the Activity in experiment [7] is given as 2.51%; in [8], 18.77%; in [9], 27.25%. In addition, the IC50 in experiment [1] (setting [10]) came out at 5.47 µM; in [2] (setting [11]) it was 25.3 µM; in experiment [3] (setting [12]), 5.84 µM; in [4] (setting [13]), 10.2 µM; in experiment [5] (setting [14]), 8.5 µM.

Take `C=C1CC[C@@H]2[C@]3(C)COC(C)(C)O[C@@H]3CC[C@@]2(C)[C@@H]1C/C=C1/C(=O)OC[C@H]1OC(=O)/C=C\C(=O)O`: the results for the IC50 in experiment [3] (setting [12]) and in experiment [5] (setting [14]) were 14.8 µM and 31.1 µM, respectively.

With `C=C1CC[C@@H]2[C@]3(C)COC(C)(C)O[C@@H]3CC[C@@]2(C)[C@@H]1C/C=C1/C(=O)OC[C@H]1OC(=O)CCC(=O)O`, the IC50 was determined as 19.5 µM in experiment [1] (setting [10]); 31.4 µM in [2] (setting [11]); 10 µM in experiment [3] (setting [12]); 36.7 µM in [4] (setting [13]); 21.7 µM in experiment [5] (setting [14]).

As to `C=C1CC[C@@H]2[C@](C)(CO)[C@H](O)CC[C@@]2(C)[C@@H]1CCC1C(=O)OC[C@H]1OC(=O)/C=C\C(=O)O` (stereo partly specified), the IC50 result in [1] (u-937), in experiment [2] (k562), in experiment [3] (thp-1), in [4] (nih3t3) and in experiment [5] (l132) was “Not Active” in each case.

Turning to `C=C1CC[C@@H]2[C@](C)(CO)[C@H](O)CC[C@@]2(C)[C@@H]1CCC1C(=O)OC[C@H]1OC(=O)CCC(=O)O` (stereo partly specified), in [1] (u-937), the IC50 result is on record as “Not Active”.

For the compound `C=C1CC[C@@H]2[C@](C)(CO)[C@H](O)CC[C@@]2(C)[C@@H]1C/C=C1/C(=O)OC[C@H]1OC(=O)c1ccccc1C(=O)O`, the IC50 in [1] (setting [10]) worked out at 6.27 µM; in [2] (setting [11]), 41.1 µM; in [3] (setting [12]), 5.68 µM; in experiment [4] (setting [13]) it was 8.01 µM; in experiment [5] (setting [14]), 10.9 µM.

For `C=C1CC[C@@H]2[C@](C)(CO)[C@H](O)CC[C@@]2(C)[C@@H]1C/C=C1/C(=O)OC[C@H]1O` [ANDROGRAPHOLIDE], the IC50 in experiment [1] (setting [10]) is 12.9 µM; in experiment [2] (setting [11]), 41.9 µM; in experiment [3] (setting [12]), 6.69 µM; in experiment [4] (setting [13]), 44.5 µM; in [5] (setting [14]) it was 53.8 µM.

Take `C=C1CC[C@@H]2[C@]3(C)COC(C)(C)O[C@@H]3CC[C@@]2(C)[C@@H]1C/C=C1/C(=O)OC[C@H]1OC(=O)CCCC(=O)O`: the IC50 in experiment [1] (setting [10]) was determined as 15.6 µM; in experiment [2] (setting [11]) it was 36.5 µM; in experiment [3] (setting [12]), 26.2 µM; in experiment [5] (setting [14]) it was 15.1 µM.

On to `C=C1CC[C@@H]2[C@](C)(CO)[C@H](O)CC[C@@]2(C)[C@@H]1CCC1C(=O)OC[C@H]1OC(=O)c1ccccc1C(=O)O` (stereo partly specified), for which the IC50 entry in experiment [1] (u-937), in experiment [2] (k562), in [3] (thp-1), in experiment [4] (nih3t3) and in experiment [5] (l132) was “Not Active” each time.

On to `C=C1CC[C@@H]2[C@](C)(CO)[C@H](O)CC[C@@]2(C)[C@@H]1CCC1C(=O)OC[C@H]1OC(=O)CCCC(=O)O` (stereo partly specified), for which the IC50 entry in [1] (u-937), in experiment [2] (k562), in experiment [3] (thp-1), in [4] (nih3t3) and in [5] (l132) was “Not Active” in each case.
